From PubChem BioAssay
ABCG2 inh: blocks JC-1 efflux by human ABCG2 transporter. 190,000 tested, 0.1% active. inhibition, % at 6.6 µM. IgMXP3 cells, flow cytometry. Q9UNQ0. AID 1325;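 active means inhibition above 80%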
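System: two drug-resistant human cell lines, ABCG2 and ABCB1; controls: nicardipine high and DMSO low controls; times: 10 min exposure at 25 °C with rotation, no wash; detection: flow cytometry of retained JC-1 fluorescence; read-out basis: percent efflux inhibition, scaled nicardipine 100% to DMSO 0%; doses: one concentration, 6.6 µM final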
ROMK primary: modulates human ROMK potassium channel activity; 130,000 tested, 2% active; AID 1918; B-score at 10 µM; Tet-inducible ROMK, thallium flux fluorescence; actives lie on both sides; P48048;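 active means signal ratio slope over the read window, or its plate-corrected B-score, at least 3 SD from the plate mean, either direction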;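 further: B-score of the F/F0 ratio slope over 7 to 12 s after thallium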
zfTRPN1 agonist: agonists of zebrafish TRPN1 channel. HEK293 zebrafish TRPN1-YFP, Fluo-8 calcium fluorescence; 100% = response to 87 µM carbachol. activation, % at 3 µM. 220,000 tested, 0.18% active;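 active means activation above its plate's cutoff, the mean activation of test wells on that plate plus 3 SD, cut at about 19% in these data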
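Material: zebrafish TRPN1-YFP in HEK293 cells. Doses: one dose of 3 µM, 0.3% DMSO. Incubation: dye 1 h 37 °C plus 30 min RT. Measured by: intracellular calcium fluorescence with Fluo-8.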
Calb biofilm kill: mixture kills Candida albicans biofilm cells; C. albicans biofilm persisters + clotrimazole, fluorescence viability; primary screen in compound mixtures of four per well; 120,000 tested, 0.02% active; AID 1242; inhibition, % at 7.6 µM;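 active means inhibition above 30.3% in the primary screen of four-compound pools, then above 30% when the compound was retested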;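 further: compounds exposed to preformed 24 h biofilms for 48 h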
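Test system: C. albicans biofilms. Buffer or medium: RPMI/MOPS medium, pH 7.0. Timing: 48 h compound exposure at 37 °C. Technique: Alamar Blue fluorescence. Evaluation: percent inhibition of biofilm viability.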
ABCB1 inh: human ABCB1 inhibition, ABCG2 as counter-screen; CCRF-Adr cells, JC-1 efflux, flow cytometry; inhibition, % at 6.6 µM; 190,000 tested, 0.067% active; AID 1326; in the data active means inhibition above about 40%;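 further: higher value means more JC-1 retained so stronger ABCB1 efflux block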
TRPML3 ag: agonists of human TRPML3 channel; Q8TDD5; HEK293 TRPML3-YFP, Fluo-8 calcium fluorescence; 100% = the carbachol control signal; activation, % at 3 µM; 220,000 tested, 0.29% active;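 active means activation above its plate's cutoff, the mean activation of the plate's test wells plus 3 SD, cut at about 12% in these data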
Target sequence (Q8TDD5 whole entry, looked up): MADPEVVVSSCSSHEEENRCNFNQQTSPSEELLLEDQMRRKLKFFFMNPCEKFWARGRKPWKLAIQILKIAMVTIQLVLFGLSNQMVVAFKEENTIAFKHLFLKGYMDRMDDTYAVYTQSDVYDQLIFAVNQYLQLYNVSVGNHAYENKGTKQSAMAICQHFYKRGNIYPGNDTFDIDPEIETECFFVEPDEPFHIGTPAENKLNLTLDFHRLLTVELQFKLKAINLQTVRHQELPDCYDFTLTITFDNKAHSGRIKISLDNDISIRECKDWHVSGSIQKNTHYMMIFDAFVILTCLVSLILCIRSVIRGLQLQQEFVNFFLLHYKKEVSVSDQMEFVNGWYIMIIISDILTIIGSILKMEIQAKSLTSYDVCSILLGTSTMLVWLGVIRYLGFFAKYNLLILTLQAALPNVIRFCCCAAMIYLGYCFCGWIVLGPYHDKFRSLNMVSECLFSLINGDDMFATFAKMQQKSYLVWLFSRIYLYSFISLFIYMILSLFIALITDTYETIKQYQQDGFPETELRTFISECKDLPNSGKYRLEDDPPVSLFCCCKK
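Material: HEK293 cells stably carrying human TRPML3-YFP; compound dosing: single dose, 3 µM final nominal compound, 0.3% DMSO final; incubation: 1-h 37 °C dye load, 5-s basal, 120-s post-compound reads; technique: Fluo-8 intracellular calcium fluorescence, excitation 470-495 nm, emission 515-575 nm; read-out basis: percent activation from peak-to-basal fluorescence ratio, scaled between DMSO and carbachol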
A number is an active result; i = inactive; nt = no result given. The entries come from a sample that favours hits as a whole.

SMILES	ABCG2 inh	ROMK primary	zfTRPN1 agonist	Calb biofilm kill	ABCB1 inh	TRPML3 ag
Cc1ccc(NC(=O)CN(C)C(=O)c2ccc(C(F)(F)F)cc2)cc1	i	i	i	i	i	i
COc1ccccc1N(CC(=O)NC(C)(C)C)S(=O)(=O)c1cccs1	i	i	42	i	i	i
C=CCOc1ccc2c(c1)c(=O)cc(C(=O)O)n2CC	nt	nt	i	i	nt	i
c1ccc(CCn2nnnc2C(c2cccs2)N2CCN(Cc3ccc4c(c3)OCO4)CC2)cc1 (centres undefined)	i	-3.1	i	nt	i	i
S=c1[nH]c(-c2ccccc2)cs1	i	2.5	i	i	i	i
CCCN1C(=O)/C(=C/c2ccc(N3CCOCC3)cc2)NC1=S	i	i	24	i	i	12
COc1ccc(CCN2C(=NC(=O)C(C)C)SC3CS(=O)(=O)CC32)cc1 (centres undefined)	nt	nt	i	i	nt	i
CCOC(=O)C1(CCOc2ccccc2)CCN(Cc2ccncc2)CC1	i	nt	i	i	i	i
N#C/C(=C/c1ccc(-c2ccc(S(N)(=O)=O)cc2)o1)C(=O)Nc1ccccc1	i	nt	i	i	i	i
CCCc1[nH]nc2c1C(c1ccc(O)cc1OCC)C(C#N)=C(N)O2 (centres undefined)	i	-4.5	i	nt	i	i
CC1C/C(=C\c2cccnc2)C(=O)/C(=C/c2cccnc2)C1 (centres undefined)	i	-6.1	i	i	i	i
Cc1ccc(C2C3CN(C(C)C)CC=C3C(C#N)=C(N)C2(C#N)C#N)cc1 (centres undefined)	i	-4.3	nt	nt	i	nt
O=C(O)c1cc(C(=O)O)cc(-c2ccc(/C=c3/sc4nc5ccccc5n4c3=O)o2)c1	i	i	i	i	i	i
O=c1c2cc(Cl)ccc2nc(-c2ccc([N+](=O)[O-])cc2)n1O	i	3.5	i	i	i	i
O=C(NC1CCCC1)C(c1ccncc1)N(C(=O)c1csnn1)C1CCCC1 (centres undefined)	i	i	i	i	i	i
CCOC(=O)C(Cc1ccc(OC)c([N+](=O)[O-])c1)NC(=O)CCC(=O)Nc1ccc(OC)cc1 (centres undefined)	i	i	i	i	i	i
Cc1onc(-c2ccccc2)c1C(=O)NNC(=S)NC(=O)c1ccc2c(c1)OCO2	nt	nt	23	i	nt	23
CCOC(=O)c1c(NS(=O)(=O)c2ccc(Br)cc2)sc2c1CCC2	i	3.1	i	i	i	i
O=C(CSc1nc2ccc(Nc3nc(N4CCCC4)nc(N4CCCC4)n3)cc2s1)NCc1ccco1	nt	i	i	i	nt	i
O=C(c1cc(Sc2ccc(Cl)cc2)nc2ccccc12)N1CCN(c2ccccn2)CC1	i	i	i	i	i	i
O=C(Sc1cccc2cccnc12)c1ccc(F)cc1	i	8.7	i	i	i	i
O=C(NCCCn1ccnc1)c1cc2c(ccc3ccccc32)o1	i	i	i	i	i	i
Cc1nnc(NC(=O)CSc2ncnc3c2cnn3-c2ccccc2C)s1	i	nt	i	nt	i	i
N#C/C(=C/c1ccc(-c2ccccc2)o1)c1nc(-c2cccs2)cs1	i	-5.3	i	i	i	i
O=C(CN1CCN(S(=O)(=O)c2ccc(Br)cc2)CC1)N/N=C/c1ccncc1	nt	nt	i	i	nt	i
SMILES	ABCG2 inh	ROMK primary	zfTRPN1 agonist	Calb biofilm kill	ABCB1 inh	TRPML3 ag
CCOC(=O)c1c(NC(=O)OC)sc2c1CCC2	i	nt	i	nt	i	i
CN(CCC#N)C(=O)CC1(Cc2ccccc2)CCOC(C)(C)C1 (centres undefined)	nt	nt	i	i	nt	i
COc1ccc(-c2cn3nc4c(nc3n2)CCCC4)cc1	i	-3.2	i	nt	i	i
CCOc1ccc(/C=N/NC(=O)Cc2cccs2)cc1	nt	nt	i	i	nt	i
CCOC(=O)C1CCCN(c2oc(-c3ccc(OC)cc3)nc2C#N)C1 (centres undefined)	i	i	i	i	i	i
NC(=S)NNC(=O)C12CC3CC(CC(C3)C1)C2	i	i	29	i	i	i
Cc1ccc(NC(=O)C2CC2C)c(Cl)c1 (centres undefined)	i	i	i	i	i	i
COCc1[nH]nc2c1C(c1sccc1C)C(C#N)=C(N)O2 (centres undefined)	i	-3.5	i	nt	i	i
CC(=Nc1ccc(C)cc1)c1sc2ccccc2c1O	i	nt	i	nt	i	i
COc1ccc(NC(=S)N(CCO)Cc2ccccc2)cc1	i	i	i	i	i	i
Cc1cc(/C=N/NC(N)=S)c(O)c(/C=N/NC(N)=S)c1	nt	nt	41	i	nt	16
CCOC(=O)c1c(NS(=O)(=O)Cc2ccccc2)sc2c1CCCC2	i	3.6	i	nt	i	i
O=c1c2ccccc2nc(/C=C/c2ccc([N+](=O)[O-])cc2)n1CCCO	i	i	i	i	i	i
Cn1cc(NC(=O)Nc2ccc(C(F)(F)F)cc2)c(C(F)(F)F)n1	nt	nt	i	i	nt	i
Cc1ccc(S(=O)(=O)N(Cc2ccccc2)Cc2ccco2)cc1	i	nt	i	nt	i	45
N#C/C(=N\Nc1ccc(Cl)cc1)C(=O)c1ccccc1	i	2.8	i	nt	i	i
C=CCn1c(COc2ccccc2)nnc1SCc1ccc(C#N)cc1	i	nt	i	nt	i	i
CN1CC=C2C(C#N)=C(N)C(C#N)(C#N)[C@H](c3ccoc3)[C@H]2C1	i	-2.8	i	nt	i	i
O=C1NC(=S)S/C1=C\c1ccc(SCc2ccco2)o1	i	-2.8	i	i	i	i
Cn1c(=O)c(NC2CCCCC2)c2c3c(cccc31)C(=O)c1ccccc1-2	i	nt	i	i	48	i
CCOc1ccc2ncc(S(=O)(=O)c3ccccc3)c(N3CCN(c4ccc(OC)cc4)CC3)c2c1	i	nt	i	i	i	i
O=P(CCCCCCCCCP(=O)(c1ccccc1)c1ccccc1)(c1ccccc1)c1ccccc1	i	-4.7	i	nt	i	i
COc1ccccc1C1CCN(c2ccc([N+](=O)[O-])c(OC)c2)CC1	nt	nt	i	i	nt	i
CC(Oc1ccc(Br)cc1)c1nc2c3ccccc3nc(=S)n2[nH]1 (centres undefined)	i	2.9	i	i	i	i
C=CCn1c(=S)[nH]c2sc3c(c2c1=O)CCC3	i	3.2	i	i	i	i
Cn1c(-c2ccccc2)c(C=O)c2ccccc21	i	i	i	i	i	i
O=C(CSCc1ccc(Cl)cc1)Nc1cc([N+](=O)[O-])ccc1O	i	i	25	i	i	18
N#C/C(=C/c1ccc(-c2ccc(S(N)(=O)=O)cc2)o1)c1nc2ccccc2s1	i	i	i	i	i	14
COc1ccc(-c2nnc(Nc3nc4c(OC)cccc4s3)o2)c(OC)c1	i	7.3	i	nt	i	i
CCSc1nnc(N(CCC#N)CCC#N)s1	i	-5	i	nt	i	i
